# An excerpt weighted towards active compounds, which were near 3.2% of everything screened.
# MEKK3 PB1 HTS = modulators (inhibitors or enhancers) of MEK5 binding to human MEKK3 PB1 domain; actives 1.4% (n = 290,000); Q99759; bead-based flow cytometry, Alexa488-MEK5 binding to MEKK3; actives lie on both sides; 0 = blocked by unlabeled MEK5, 100 = vehicle; binding response (% of control), % at 10 µM;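 active means binding response more than 3 SD above or below the average of its plate-row segment, actives on both sides; inconclusive means wells at one plate position flagged as instrument error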;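 further: Alexa488 bead fluorescence after subtracting the streptavidin-only scavenger bead signal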
# DSG3 Ab inh = inhibitors of pemphigus antibody binding to human desmoglein-3; DSG3-coupled beads, scFv-anti-DSG3-GFP binding, flow cytometry; hits give low values; binding (percent of control), % at 10 µM; actives 0.48% (n = 310,000); AID 588358;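 active means binding more than 3 SD below its plate's average and above zero; inconclusive means below that plate limit but binding exactly zero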;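 further: hits lower antibody fragment binding to DSG3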
# Apaf1 inhib = inhibitors of human Apaf-1 apoptosome | inhibition, % at 20 µM | reconstituted apoptosome caspase-3 activity, DEVD-Rh110 fluorescence | actives 0.71% (n = 330,000) | AID 489030 | O14727; active means inhibition of at least 40% at 20 µM;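 further: plate controls were DMSO wells for no effect and DEVD-CHO caspase inhibitor wells for full effect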
#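 Assay system – apoptosome proteins · Medium – Hepes buffer, pH 7.5 · Also added – cytochrome c with DEVD-Rh110 · Timing – 30 min compound preincubation, 50 min activation, room temperature · Detection – Rh110 fluorescence, excitation 480 nm, emission 540 nm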
# UBC13 polyUb = human UBC13 polyubiquitination inhibition; UBC13 polyubiquitin chain formation, TR-FRET; inhibition, % at 20 µM; actives 0.47% (n = 330,000); AID 485273; in the data active means inhibition above about 45%, passing the limit was not always enough; inconclusive means no clear call, values can overlap the other calls
# Target sequence (P61088 whole entry, looked up): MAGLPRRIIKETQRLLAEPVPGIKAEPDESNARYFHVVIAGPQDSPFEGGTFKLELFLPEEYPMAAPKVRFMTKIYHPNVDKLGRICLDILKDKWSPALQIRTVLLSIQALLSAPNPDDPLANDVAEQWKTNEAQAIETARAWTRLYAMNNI
# MEKK2wt PB1 HTS = raises or lowers MEK5 binding to wildtype human MEKK2 PB1 domain; actives 1.1% (n = 290,000); bead flow cytometry, Alexa488-MEK5 binding to MEKK2 WT; actives lie on both sides; AID 1531; binding response (% of control), % at 10 µM; in the data active means binding response below about 67% or above about 130%; inconclusive means no clear call, values can overlap the other calls; inactive means in between
# MEKK2mut PB1 HTS = signal of MEK5 binding to mutant human MEKK2 PB1 domain | bead flow cytometry, Alexa488-MEK5 binding to MEKK2 mutant | percent response, % at 10 µM | actives 0.35% (n = 290,000) | AID 1530; in the data active means percent response above about 24%, passing the limit was not always enough
# Casp3 UBC13 ctr = caspase-3 inhibition (UBC13 counter-screen) | inhibition, % at 20 µM | Recombinant caspase-3, Caspase-Glo 3/7 luminescence, 60 min | AID 488856 | actives 4% (n = 1,400) | shares compounds with UBC13 polyUb;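 active means mean inhibition across replicates above about 26%, limit read from the data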;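 further: plate controls were DMSO with caspase-3 for no effect and DMSO wells lacking enzyme for full effect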
# Target sequence (P42574 whole entry, looked up): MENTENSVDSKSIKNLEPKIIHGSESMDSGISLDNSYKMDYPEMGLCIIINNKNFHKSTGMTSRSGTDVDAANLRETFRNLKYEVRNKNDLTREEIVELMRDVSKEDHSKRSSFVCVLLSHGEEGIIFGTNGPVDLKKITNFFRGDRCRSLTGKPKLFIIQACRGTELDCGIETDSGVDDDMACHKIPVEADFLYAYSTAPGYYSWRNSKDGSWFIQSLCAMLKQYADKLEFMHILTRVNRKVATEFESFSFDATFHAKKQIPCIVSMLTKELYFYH
# UBC13 confirm = confirmation of human UBC13 polyubiquitin inhibitors. shares compounds with UBC13 polyUb. UBC13 polyubiquitination, TR-FRET, biochemical. inhibition, % at 10 µM. actives 68% (n = 1,400). AID 488859; in the data active means inhibition above about 45%; inconclusive means no clear call, values can overlap the other calls
# * hit, by the source's call; ? = inconclusive; nt = not tested or not shown.
SMILES,MEKK3 PB1 HTS,DSG3 Ab inh,Apaf1 inhib,UBC13 polyUb,MEKK2wt PB1 HTS,MEKK2mut PB1 HTS,Casp3 UBC13 ctr,UBC13 confirm
Oc1ccc(Cl)cc1Nc1nc(NCC2CCCO2)c2ccccc2n1 (stereo unspecified),104,105,24,53*,125,8,-1,67*
N#CCCSCc1ccc(C(=O)O)o1,103,79,-16,-8,110,4,nt,nt
CN1CCN(c2ccc(S(=O)(=O)N3CCCCC3)cc2NC(=O)c2ccc3ccccc3c2)CC1,115,101,-155,46*,131,10,-6,52*
COc1ccc(Cl)cc1/C=N/NC(=O)c1c(-c2ccccc2)noc1C,102,100,10,56*,103,2,2,43
Cc1c(CCOC(=O)CC23CC4CC(CC(C4)C2)C3)sc[n+]1CC(=O)c1ccccc1,115,109,34,47*,139*,2,-3,52*
CCCN(CCC)CCCNC(=O)c1cc2c(=O)n(CC)c3ccccc3c2s1,107,?,6,47*,131,7,-4,35
CCOc1ccc(C(=O)C(C)OC(=O)c2nc(Cl)ccc2Cl)cc1 (stereo unspecified),nt,105,12,47*,nt,nt,-1,72*
Cc1cc(C)c2[nH]c(O)c(N=NC(=S)NCC3CCCO3)c2c1 (stereo unspecified),76,110,-12,91*,84,-7,-6,94*
O=C(/C=C/c1ccc(Cl)cc1Cl)OCC(=O)N1CCCC1,nt,101,3,3,nt,nt,nt,nt
O=C1/C(=C/c2cccc([N+](=O)[O-])c2)CSc2ccc(Cl)cc21,100,104,-15,49*,96,-4,1,83*
CCCC[C@H](CN[C@@H](CNC)[C@H](C)CC)NCCC12CCC(CC1)C2,101,105,7,48*,129,-1,-3,30
COc1ccc(-c2noc(=O)n2Cc2ccccc2Cl)cc1,96,103,0,9,101,2,nt,nt
CCc1ccc(-c2cc3c(=O)n(CC(=O)NCCCN4CCC(Cc5ccccc5)CC4)nc(C)n3n2)cc1,110,103,25,60*,203*,29*,1,86*
CCOC(=O)C1CCN(C(=O)c2ccc(C)o2)CC1,nt,94,-9,5,nt,nt,nt,nt
COc1ccccc1NC(=O)COC(=O)c1cc(C)nc2ccccc12,nt,99,4,48*,nt,nt,1,25
CC(=O)C1=C(O)C(=O)N(CCc2c[nH]c3ccccc23)C1c1ccc(C)cc1 (stereo unspecified),97,83,4,7,97,-7,nt,nt
Cc1c(Br)c(C(=O)NNC(=O)c2ccc(C(C)(C)C)cc2)nn1C,104,110,-24,56*,104,2,0,57*
COc1ccc(N2CCN(C(=O)CSc3nnc4c(C)cc5cc(C)ccc5n34)CC2)cc1,nt,104,30,-19,nt,nt,nt,nt
COc1cccc(/C=C2/Sc3ccc(C(=O)NCCN4CCCC4)cc3NC2=O)c1,109,nt,24,50*,188*,30*,-2,74*
COc1ccc2sc(N(CCCN(C)C)C(=O)c3ccc(S(=O)(=O)N4CCc5ccccc5C4)cc3)nc2c1,nt,112,37,75*,nt,nt,0,110*
O=C1NC(=O)c2cc3ccccc3cc21,nt,103,-6,5,nt,nt,nt,nt
CCOc1ccc(Cl)cc1/C=N/NC(N)=O,105,103,7,50*,107,9,-2,53*
COc1cc(C(=O)NCC2CCCCC2)ccc1OCc1c(C)noc1C,nt,91,-1,2,nt,nt,nt,nt
CCOc1ccc(N(C(=O)c2snc(C(N)=O)c2N)C(C(=O)NC2CCCC2)C(C)C)cc1 (stereo unspecified),99,nt,29,70*,96,1,5,78*
Cc1cccc(NC(=S)N=Nc2c(O)[nH]c3ccccc23)c1,96,98,2,60*,93,0,2,76*
SMILES,MEKK3 PB1 HTS,DSG3 Ab inh,Apaf1 inhib,UBC13 polyUb,MEKK2wt PB1 HTS,MEKK2mut PB1 HTS,Casp3 UBC13 ctr,UBC13 confirm
CC(C)(C)c1cc(-c2nc(N)nc(N)n2)c(O)c(C(C)(C)C)c1,nt,104,22,51*,nt,nt,-2,18
Cc1ccc(C)c(S(=O)(=O)c2c[nH]c(=S)[nH]c2=O)c1,100,105,2,45*,103,-3,0,?
CCN(CC(=O)Nc1ccc(NC(C)=O)cc1)C(=O)CCN1C(=O)C2CC=CCC2C1=O (stereo unspecified),nt,105,1,2,nt,nt,nt,nt
CC(C)CNC(=S)N(CCO)Cc1cc2cc3c(cc2[nH]c1=O)OCO3,93,113,-13,-2,112,7,nt,nt
N#Cc1ccc(OCC(=O)NNC(=S)NC(=O)C2CC2)cc1,nt,95,-3,106*,nt,nt,-1,102*
CC(=O)c1ccccc1OCC(O)CN1CCN(CCN2C(=O)c3cccc4cccc(c34)C2=O)CC1 (stereo unspecified),101,109,-7,54*,104,5,-2,60*
CCOC(=O)/C(=N/Nc1ccccc1)c1csc(Nc2ccccc2)n1,96,100,-6,2,109,2,nt,nt
COc1ccc(C2=Nn3c(nnc3-c3ccccc3OC)SC2)cc1OCC1CC1,nt,95,30,10,nt,nt,nt,nt
CC(=O)Nc1ccc(S(=O)(=O)NNC(=O)C(=O)NNc2ccccn2)cc1,106,92,-12,58*,98,2,3,95*
CC1=C(C(=O)Nc2ccccc2C(=O)NCCCOC(C)C)SCCO1,97,90,2,0,103,1,nt,nt
CCCCc1ccc(NC(=O)CSc2nc(=O)n3cc(C)ccc3n2)cc1,nt,96,1,-8,nt,nt,nt,nt
COc1ccc(NC(=O)CCS(=O)(=O)c2ccc3nc(C)sc3c2)cc1OC,96,105,3,-8,93,0,nt,nt
O=C1NCCCC2c3c(cc(Br)c(O)c3Br)OC12N1CCOCC1 (stereo unspecified),97,102,-10,-2,90,-1,nt,nt
O=C(Nc1ccncc1)C1CCN(S(=O)(=O)c2cccc(C(F)(F)F)c2)CC1,nt,101,39,54*,nt,nt,1,32
